Here are results for eleven molecules from ChEMBL document CHEMBL3352332, “Synthesis and SAR study of novel anticancer and antimicrobial naphthoquinone amide derivatives” (Bioorg Med Chem Lett, 2014).

SMILES strings stand for the structures. pIC50: −log10 of the molar value. Values after ≈ are worked out from the molar mass of the structure shown. Active and inactive are the calls of the source.

The test system of one assay is HeLa. In words: Cytotoxicity against human HeLa cells assessed as reduction in cell viability after 48 hrs by MTT assay. It is filed as functional, cell-based. For orientation: Formazan colour is commonly taken as a measure of viable cells.
The subject of assay [1] is Staphylococcus aureus. Nature of the assay: Antibacterial activity against methicillin-resistant Staphylococcus aureus by NCCLS method. It is filed as functional.
The next assay has as its system SAS. In words: Cytotoxicity against human SAS cells assessed as reduction in cell viability after 48 hrs by MTT assay. The class given is functional, cell-based.
The next assay has as its system Pseudomonas aeruginosa. Nature of the assay: Antibacterial activity against Pseudomonas aeruginosa MTCC 201 at 100 ug/well after 24 hrs by well diffusion assay. The class given is functional. The procedure, abridged: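 17 h bacterial cultures swabbed onto Mueller Hinton agar; after 10 min wells were cut with a cork borer and loaded with compound from a 10 mg/mL stock, with a DMSO control. Plates were held at 37 °C for 24 h, and susceptibility was read as the diameter of the zone of inhibition in mm.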
For orientation: In agar diffusion tests the substance spreads into inoculated agar from a disc or well.

In assay [2] the test system is Staphylococcus aureus. In words: Antibacterial activity against methicillin-resistant Staphylococcus aureus at 100 ug/well after 24 hrs by well diffusion assay. The class given is functional. As to conditions: read-out: DIZ. The procedure, abridged: (§1)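 Agar well diffusion on Mueller Hinton agar: 17 h cultures swabbed over the surface, wells cut with a cork borer after 10 min. Each well loaded with 10 µl of a 10 mg/mL DMSO stock (100 µg/well), with a DMSO control well. Plates incubated at 37 °C for 24 h. Zone of inhibition diameter measured in mm.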

In assay [3] the test system is Candida albicans. In words: Antifungal activity against fluconazole-resistant Candida albicans at 100 ug/well after 24 hrs by well diffusion assay. The class given is functional. As to conditions: read-out: DIZ. The procedure, abridged: as §1
The subject of assay [4] is Candida albicans. Nature of the assay: Antifungal activity against fluconazole-resistant Candida albicans by NCCLS method. It is filed as functional.

`COC(=O)[C@H](CC(C)C)NC(=O)CSC1=C(OC)C(=O)c2ccccc2C1=O`: the values for the pIC50 in the assay with HeLa and with SAS were 4.20 and 4.59, respectively. Besides, the MIC (usually the smallest concentration in the dilution series that meets the test's criterion for growth inhibition) came to 7.8 µg/mL (≈ 19.2 µM) in the assay with Staphylococcus aureus [1] and 62.5 µg/mL (≈ 154 µM) against Candida albicans [4]. Moreover, the “diameter of the inhibition zone (DIZ)” value with Pseudomonas aeruginosa is “inactive”. For the same molecule, the zone of inhibition at 100 µg/disc worked out at 21 mm with Staphylococcus aureus [2] and 19 mm with Candida albicans [3].

Turning to `COC(=O)[C@@H](NC(=O)CSC1=C(C)C(=O)c2ccccc2C1=O)C(C)C`, the values for the pIC50 in the assay with HeLa and with SAS were 4.70 and 4.80, respectively. Moreover, the MIC against Staphylococcus aureus [1] and in the assay with Candida albicans [4] was 15.6 µg/mL (≈ 41.6 µM) each time. Moreover, the “diameter of the inhibition zone (DIZ)” value with Pseudomonas aeruginosa was “inactive”. Also, the zone of inhibition at 100 µg/disc in the assay on Staphylococcus aureus [2] and in the assay on Candida albicans [3] was 19 mm in each case.

As to `CC[C@H](C)[C@H](NC(=O)CSC1=C(OC)C(=O)c2ccccc2C1=O)C(=O)OC`, the negative logarithm of the IC50 (pIC50) (as a rule, the negative decadic logarithm of the IC50, by convention in mol/L) was 4.09 in the assay with HeLa and 4.22 with SAS. Moreover, the MIC in the assay with Staphylococcus aureus [1] and with Candida albicans [4] was 7.8 µg/mL (≈ 19.2 µM) each time. Also, the “diameter of the inhibition zone (DIZ)” value in the assay with Pseudomonas aeruginosa was “inactive”. In addition, the zone of inhibition at 100 µg/disc in the assay on Staphylococcus aureus [2] came to 15 mm; in the assay with Candida albicans [3], 12 mm.

For `COC(=O)CNC(=O)CSC1=CC(=O)c2cccc(OC)c2C1=O`, the negative-log IC50 (pIC50) in the assay on HeLa and in the assay on SAS was under 4.00 each time. Also, the MIC stood at 3.9 µg/mL (≈ 11.2 µM) in the assay on Staphylococcus aureus [1] and 7.9 µg/mL (≈ 22.6 µM) against Candida albicans [4]. Also, in the assay with Pseudomonas aeruginosa, the “diameter of the inhibition zone (DIZ)” value is “inactive”. Besides, the zone of inhibition at 100 µg/disc with Staphylococcus aureus [2] and in the assay with Candida albicans [3] was 19 mm in each case.

Consider `CC[C@H](C)[C@H](NC(=O)CSC1=CC(=O)c2cccc(OC)c2C1=O)C(=O)OC`, for which the values for the negative logarithm of the IC50 (pIC50) in the assay with HeLa and in the assay on SAS were 4.02 and 4.20, respectively. Besides, the MIC against Staphylococcus aureus [1] and in the assay on Candida albicans [4] was 15.6 µg/mL (≈ 38.5 µM) in each case. The “diameter of the inhibition zone (DIZ)” value in the assay on Pseudomonas aeruginosa is “inactive”. Besides, the values for the zone of inhibition at 100 µg/disc in the assay with Staphylococcus aureus [2] and with Candida albicans [3] were 19 mm and 15 mm, respectively.

For the molecule `COC(=O)[C@H](CC(C)C)NC(=O)CSC1=C(C)C(=O)c2cccc(OC)c2C1=O`, the negative-log IC50 (pIC50) in the assay with HeLa is under 4.00; in the assay on SAS it was 4.11. The minimum inhibitory concentration (MIC) in the assay with Staphylococcus aureus [1] and in the assay with Candida albicans [4] was 7.8 µg/mL (≈ 18.6 µM) each time. The “diameter of the inhibition zone (DIZ)” value with Pseudomonas aeruginosa is “inactive”. The results for the zone of inhibition at 100 µg/disc in the assay on Staphylococcus aureus [2] and in the assay with Candida albicans [3] were 21 mm and 25 mm, respectively.

On to `COC(=O)[C@H](Cc1ccccc1)NC(=O)CSC1=C(C)C(=O)c2cccc(OC)c2C1=O`, for which the negative logarithm of the IC50 (pIC50) with HeLa is under 4.00; in the assay with SAS it was 4.25. The minimum inhibitory concentration (MIC) in the assay on Staphylococcus aureus [1] and against Candida albicans [4] was 125 µg/mL (≈ 276 µM) in each case. Further, in the assay with Pseudomonas aeruginosa, the “diameter of the inhibition zone (DIZ)” value is “inactive”. Moreover, the zone of inhibition at 100 µg/disc in the assay on Staphylococcus aureus [2] was 15 mm; in the assay with Candida albicans [3], 13 mm.

As to `COC(=O)CCCNC(=O)CSC1=C(OC)C(=O)c2ccccc2C1=O`, the pIC50 in the assay with HeLa was 4.62; in the assay with SAS it was 4.61. Further, the MIC against Staphylococcus aureus [1] and against Candida albicans [4] was 15.6 µg/mL (≈ 41.3 µM) in each case. The “diameter of the inhibition zone (DIZ)” value with Pseudomonas aeruginosa is “inactive”. In addition, the zone of inhibition at 100 µg/disc in the assay on Staphylococcus aureus [2] and in the assay on Candida albicans [3] was 26 mm throughout.

With `CC1=CC(=O)c2c(O)cccc2C1=O` [PLUMBAGIN], the pIC50 is 4.59 with HeLa and 5.52 in the assay on SAS. In addition, the MIC with Staphylococcus aureus [1] and with Candida albicans [4] was 125 µg/mL (≈ 664 µM) each time. Besides, the “diameter of the inhibition zone (DIZ)” value with Pseudomonas aeruginosa is “inactive”. The zone of inhibition at 100 µg/disc in the assay with Staphylococcus aureus [2] and in the assay on Candida albicans [3] was 12 mm throughout.

With `COC(=O)CNC(=O)CSC1=C(OC)C(=O)c2ccccc2C1=O`, the pIC50 was 4.11 with HeLa and 4.92 in the assay with SAS. Further, the MIC in the assay with Staphylococcus aureus [1] and against Candida albicans [4] was 15.6 µg/mL (≈ 44.7 µM) each time. For the same molecule, the “diameter of the inhibition zone (DIZ)” value in the assay with Pseudomonas aeruginosa is “inactive”. For the same molecule, the zone of inhibition at 100 µg/disc came out at 17 mm in the assay with Staphylococcus aureus [2] and 16 mm in the assay with Candida albicans [3].

For the molecule `COC(=O)[C@H](Cc1ccccc1)NC(=O)CSC1=CC(=O)c2cccc(OC)c2C1=O`, the results for the negative logarithm of the IC50 (pIC50) in the assay on HeLa and in the assay on SAS were 4.24 and 4.40, respectively. Moreover, the MIC in the assay with Staphylococcus aureus [1] and in the assay with Candida albicans [4] was 7.8 µg/mL (≈ 17.7 µM) in each case. In addition, the “diameter of the inhibition zone (DIZ)” value with Pseudomonas aeruginosa is “inactive”. For the same molecule, the figures for the zone of inhibition at 100 µg/disc with Staphylococcus aureus [2] and in the assay with Candida albicans [3] were 15 mm and 17 mm, respectively.
